According to ChEMBL document CHEMBL1177641, “Synthesis and anti-hepatitis C virus (HCV) activity of 3'-C-substituted-methyl pyrimidine and purine nucleosides” (Bioorg Med Chem, 2010):

Experiments:
[1] = test system: Hepatitis C virus; assay: Antiviral activity against HCV genotype1 infected in human Huh7 cells assessed as reduction of viral replication by steady-Glo luciferase assay; assay type: functional, organism-based, Hepacivirus hominis; settings: genotype 1, Huh-7
Procedure, shortened: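 Huh-5-2 cells (Huh-7 with subgenomic genotype 1 replicon, luc-ubi-neo) seeded 5 × 10³/well in complete DMEM with 500 µg/mL G418; after 24 h at 37 °C, 5% CO₂, medium refreshed with G418 and compounds added from DMSO stock. Four days at 37 °C, then luciferase read by Steady-Glo. EC50 is the concentration halving replication; three repeats, mean ± SD.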

[2] = Selectivity index, ratio of CC50 for human Huh7 cells to EC50 for HCV genotype1; set-up: species or system Huh-7
[3] = Cytotoxicity against human Huh7 cells after 3 days by WST-1 assay; assay type: cell-based, Huh-7
Procedure, shortened: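 Huh-5-2 cells seeded 5 × 10³/well in complete DMEM with G418. Serial compound dilutions in complete DMEM without G418 added 24 h after seeding. Cells proliferated three days at 37 °C, then cell number determined by WST-1 assay.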

| SMILES | EC50 [1] [µM] | Ratio CC50/EC50 [2] | CC50 at 72 h [3] [µM] |
| --- | --- | --- | --- |
| CNc1ncnc2c1ncn2[C@@H]1O[C@H](CO)[C@](O)(CO)[C@H]1O | 37.8 | 1.6 | 58.8 |
| Nc1ccn([C@@H]2O[C@H](CO)[C@](O)(CF)[C@H]2O)c(=O)n1 |  |  | > 100 |
| Nc1ncnc2c1ncn2[C@@H]1O[C@H](CO)[C@](O)(CF)[C@H]1O | 15.3 | 1.2 | 18.9 |
| [N-]=[N+]=NC[C@@]1(O)[C@@H](CO)O[C@@H](n2cnc3c(O)ncnc32)[C@@H]1O | > 100 |  | > 100 |
| CNc1ncnc2c1ncn2[C@@H]1O[C@H](CO)[C@](O)(CN=[N+]=[N-])[C@H]1O | > 100 |  | > 100 |
| C[C@@]1(O)[C@H](O)[C@@H](CO)O[C@H]1n1cnc2c(N)ncnc21 | 0.3 |  |  |
| Nc1ncnc2c1ncn2[C@@H]1O[C@H](CO)[C@](O)(CO)[C@H]1O | 18.6 | 2 | 37.3 |
| [N-]=[N+]=NC[C@@]1(O)[C@@H](CO)O[C@@H](n2cnc3c(N)ncnc32)[C@@H]1O | 11.8 | 1 | 12.3 |
| [N-]=[N+]=NC[C@@]1(O)[C@@H](CO)O[C@@H](n2ccc(N)nc2=O)[C@@H]1O | > 100 |  | > 100 |
| CNc1ncnc2c1ncn2[C@@H]1O[C@H](CO)[C@](O)(CF)[C@H]1O |  |  | > 100 |
